ASAP1 inh – inhibitors of human ASAP1 ArfGAP activity, primary screen, biochemical, fluorescence polarization; ASAP1-stimulated ARF1 GTP hydrolysis, GDP FP detection; inhibition, % at 16.5 µM; hit rate 0.19% among 360,000; in the data active = inhibition above about 25%;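 also: 0% = vehicle with enzyme and substrate and 100% = no enzyme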
Target sequence (Q9ULH1 325-724 limits assumed): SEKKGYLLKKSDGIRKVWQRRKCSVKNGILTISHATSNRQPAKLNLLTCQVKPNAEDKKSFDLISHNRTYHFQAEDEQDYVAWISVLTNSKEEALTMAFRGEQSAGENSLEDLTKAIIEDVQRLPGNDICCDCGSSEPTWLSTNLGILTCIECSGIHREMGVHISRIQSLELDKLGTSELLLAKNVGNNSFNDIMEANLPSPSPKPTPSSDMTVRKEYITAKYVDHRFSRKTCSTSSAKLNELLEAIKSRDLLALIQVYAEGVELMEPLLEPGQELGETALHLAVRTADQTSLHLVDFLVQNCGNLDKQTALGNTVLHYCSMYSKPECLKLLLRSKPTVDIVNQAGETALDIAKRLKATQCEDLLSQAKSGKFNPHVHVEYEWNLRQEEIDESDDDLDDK
ZTA counter – blocks Epstein-Barr virus ZTA, an EBNA-1 counter-screen; AID 2234; inhibition, % at 11 µM; hit rate 0.15% among 320,000; ZTA-DNA binding, fluorescence polarization; P03206; in the data active = inhibition above about 33%
EBNA-1 inh – EBNA-1 DNA-binding inhibitors, primary screen, biochemical, fluorescence polarization. hit rate 0.34% among 300,000. inhibition, % at 14.8 µM. AID 1950, 2009; in the data active = inhibition above about 28%
ARFGAP1 inhibitor – inhibitors of rat ARFGAP1 GAP activity, primary screen, biochemical, fluorescence polarization, GDP tracer; Arfgap1-stimulated ARF1 GTP hydrolysis, GDP FP detection; hit rate 0.26% among 360,000; ADP-ribosylation factor GTPase-activating protein 1 (Rattus norvegicus), Q62848; AID 651572, 2012; inhibition, % at 16.5 µM;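 active = inhibition above a per-plate limit, mean inhibition of low control wells plus 3 SD, cut at about 25% in these data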;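 also: 0% = DMSO wells with enzyme and 100% = wells lacking Arfgap1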
Target sequence (Q62848 1-136 limits assumed): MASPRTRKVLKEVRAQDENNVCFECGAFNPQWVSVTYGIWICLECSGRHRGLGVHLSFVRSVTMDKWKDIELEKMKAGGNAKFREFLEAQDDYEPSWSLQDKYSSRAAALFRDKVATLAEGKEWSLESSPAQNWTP
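Material – truncated rat Arfgap1 GAP domain · Buffer or medium – HEPES-based buffer, pH 7.5 · Reagent – human ARF1(Δ1-17)-GTP substrate · Dosing – 16.5 µM single point, 1.26% DMSO · Schedule – GTP hydrolysis reaction 2 h at 25 °C · Technique – GDP detection by fluorescence polarization · Benchmarks – No-Arfgap1 wells (100%) versus DMSO full-reaction wells (0%) · Repeats – single replicate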
EBNA-1 inh conf – EBNA-1 DNA-binding inhibitors, retest, confirmation, biochemical, fluorescence polarization, triplicate; shares compounds with EBNA-1 inh; Recombinant EBNA-1 DBD, Cy5-DNA fluorescence polarization; inhibition, % at 14.8 µM; hit rate 35% among 830;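 active = mean inhibition across replicates above a set limit taken from the earlier primary screen, cut at about 28% in these data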;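 also: plate controls were EBNA-1 protein with DMSO for no effect and wells lacking EBNA-1 for full effect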
ZTA DNA inh trip – EBV Zta DNA binding inhibitors, counter-screen for EBNA-1 inhibitor project, biochemical, fluorescence polarization, triplicate | shares compounds with EBNA-1 inh | inhibition, % at 11.1 µM | 830 tested, under 10 active | Zta-ZRE DNA binding, Cy5 fluorescence polarization | AID 2328, 2010;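 active = mean inhibition over triplicates above a set limit taken from the primary EBNA-1 screen, cut at about 37% in these data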;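 also: purified full length Zta protein with Cy5 labeled ZRE DNA probe; 0% = Zta with DMSO and 100% = wells lacking Zta protein; inhibitors lower polarization by freeing the labeled DNA probe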
ZTA inh confirm – EBV Zta binding to ZRE DNA, inhibitors, confirmation, biochemical, fluorescence polarization, triplicate; shares compounds with ZTA counter; inhibition, % at 11.1 µM; hit rate 30% among 320; AID 2361, 2010;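 active = mean inhibition across triplicate runs above the hit threshold derived for the original primary screen, cut at about 33% in these data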;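 also: 0% = Zta with DMSO and 100% = wells lacking Zta protein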
EBNA1 counter – EBNA-1 DNA-binding inhibition, counter-screen for ZTA inhibitor project, biochemical, fluorescence polarization. shares compounds with ZTA counter. inhibition, % at 14.8 µM. 320 tested, under 10 active. AID 2362, 2010; call rule not given here
ARFGAP1 inh conf – ARFGAP1 inhibitor hit confirmation, biochemical, fluorescence polarization, triplicate. shares compounds with ARFGAP1 inhibitor. ARFGAP1-stimulated ARF1 GTP hydrolysis, GDP tracer FP. inhibition, % at 16.5 µM. hit rate 30% among 890. AID 651608, 2012;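 active = average inhibition over triplicates above the hit cutoff set in the earlier primary screen, cut at about 25% in these data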;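 also: 0% = Arfgap1 plus ARF1-GTP with DMSO and 100% = wells lacking Arfgap1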
* marks the source's active call; other numbers are inactive results; nt = not tested or not shown; + = active, no number. Compounds with a hit are over-represented: about 0.75% of the library has one in this group of screens.

SMILES	ASAP1 inh	ZTA counter	EBNA-1 inh	ARFGAP1 inhibitor	ZTA inh confirm	EBNA1 counter	others
COc1ccc(NC(=S)Nc2cc(-c3ccccc3)[nH]n2)cc1Cl	11.7	-21.5	35.8*	2.5	nt	nt	EBNA-1 inh conf=-5.2;ZTA DNA inh trip=-8.1
C#CCOCCOCCOCCNc1nc(N2CCN(C(=O)CCCCCCCCCCNC(=O)Cn3cc(CCCCCN)nn3)CC2)nc(N2CCN(C(=O)CCCCCCCCCCNC(=O)Cn3cc(CCCCCN)nn3)CC2)n1	nt	48.6*	0.1	nt	37.8*	-7.3
Cc1cc(=O)n2c(C(=O)Nc3ccc(C)c(C)c3)c(C(=O)Nc3ccccc3)sc2n1	-2.0	53.2*	10.5	4.9	12.6	78.2*
Cc1cc(N2CCN(CC(C)(C)O)C[C@@H]2C)ccc1N1CCN(CC(C)(C)O)[C@@H](C)C1	12.9	nt	nt	-7.7	nt	nt
COC(=O)/C=C1\Nc2ccc(Cl)cc2C(=O)NC1=O	4.2	nt	nt	5.5	nt	nt
COC(=O)C1=C(C)N(Cc2ccccc2C(F)(F)F)C(=NCc2ccc3c(c2)OCO3)NC1c1cccc(C(F)(F)F)c1 (configuration not stated)	7.1	nt	nt	6.0	nt	nt
COCCNC(=O)c1cc(-c2ccccc2)nn1CC1CC(c2cccnc2)=NO1 (configuration not stated)	1.5	+	9.0	-1.4	3.4	0.1
Nc1cc2nsnc2cc1Br	-5.7	67.6*	0.0	21.7	28.0	-3.3
O=C(CCN1C(=O)/C(=C\c2cccs2)SC1=S)NC1=NCCS1	10.4	8.4	7.2	3.0	nt	nt
N=C1/C(=C\c2ccc(-c3cc(Cl)cc(Cl)c3)o2)C(=O)N=C2SC=C(c3ccccc3)N12	8.6	1.4	2.2	1.3	nt	nt
C#CCOCCOCCOCCNc1nc(N2CCN(C(=O)CCCCCCCCCCNC(=O)Cn3cc(CCCCCN)nn3)CC2)nc(N2CCN(C(=O)CCCCCCCCCCNC(=O)[C@@H](CCSC)n3cc(CCO)nn3)CC2)n1	nt	80.4*	8.4	nt	24.1	-0.4
CCOC(=O)C1Nc2ccc(C(=O)O)cc2C2C=CCC12 (configuration not stated)	-6.0	60.1*	4.8	-3.4	23.1	-13.2
CC[C@H](NC(=O)[C@H]1O[C@@H](n2cnc3c(=O)[nH]c(N)nc32)[C@H](O)[C@@H]1O)c1ccccc1	-3.5	nt	nt	11.9	nt	nt
C#CCOCCOCCOCCNc1nc(N2CCN(C(=O)CCCCCCCCCCNC(=O)Cn3cc(C[C@@H](C)O)nn3)CC2)nc(N2CCN(C(=O)CCCCCCCCCCNC(=O)[C@H](CCCN=C(N)N)n3cc(C[C@@H](C)CC)nn3)CC2)n1	nt	55.7*	13.9	nt	17.8	-5.9
C#CCOCCOCCOCCNc1nc(N2CCN(C(=O)CCCCCCCCCCNC(=O)Cn3cc(CCCCCN)nn3)CC2)nc(N2CCN(C(=O)CCCCCCCCCCNC(=O)[C@@H](CCC(=O)O)n3cc(CCCCCN)nn3)CC2)n1	nt	60.8*	3.5	nt	3.1	-6.8
OC(CNCCC1C=Nc2ccccc21)Cn1c2ccc(Cl)cc2c2cc(Cl)ccc21 (configuration not stated)	12.7	52.5*	5.8	28.0*	51.4*	2.6	ARFGAP1 inh conf=42.2*
Cc1ccc(S(=O)(=O)N2CCCc3nc(-c4ccccc4)ccc32)cc1	10.4	nt	nt	13.7	nt	nt
COc1cc(NC(=O)C2=C(N3CCOCC3)/C(=C\c3ccc(N(C)C)cc3)CCC2)cc(OC)c1OC	2.0	100.5*	4.9	2.2	-5.3	-3.2
CCOC(=O)c1cccnc1SCC(=O)Nc1ccc(C)cc1	0.1	8.2	2.3	-5.2	nt	nt
O=C(Nc1cccc(-c2cnc3ccccc3n2)c1)c1ccccc1	4.3	-4.5	40.1*	7.4	nt	nt	EBNA-1 inh conf=7.0;ZTA DNA inh trip=-2.5
OCC[C@@H]1C[C@H](O)[C@@H](O)[C@]2(OCc3cc(Cl)ccc32)O1	0.5	nt	nt	3.6	nt	nt
O=C(O)c1cc(O)ccc1O	5.5	nt	nt	4.0	nt	nt
NC(=O)CSc1nc2sc3c(c2c2ncnn12)CCCC3	13.7	37.6*	-3.5	-4.8	6.4	3.1
COc1ccc(CCNC(=S)N2CCN(S(=O)(=O)c3ccccc3)CC2)cc1	1.0	-6.8	-6.6	7.2	nt	nt
O=C(CCN1C(=O)/C(=C\c2ccco2)SC1=S)Nc1ccc(C(=O)O)c(O)c1	-6.2	44.4*	-0.9	-6.2	9.1	7.0
SMILES	ASAP1 inh	ZTA counter	EBNA-1 inh	ARFGAP1 inhibitor	ZTA inh confirm	EBNA1 counter	others
CC(C)(C)OC(=O)N[C@@H]1C=CC(=O)C1	6.8	nt	nt	-9.7	nt	nt
COc1ccc(CC(=O)NNc2ncnc3c2cnn3-c2ccccc2)cc1	-6.3	1.4	-4.4	12.6	nt	nt
O=C(Nc1cccc(C(=O)Nc2ccc(Br)cc2)c1)c1ccccc1	-9.8	18.0	32.6*	-18.6	nt	nt	EBNA-1 inh conf=26.2;ZTA DNA inh trip=0.1
COc1cccc(N=Cc2c[nH][nH]c2=O)c1	-5.9	23.9	4.7	-9.8	nt	nt
COC(=O)C1=C(C)NC(C)=C(C(=O)OC)C(N2C(=O)CCC2=O)C1 (configuration not stated)	6.2	nt	nt	-2.0	nt	nt
Cc1cc(C)nc(NC(=O)NS(=O)(=O)Nc2ccc(Br)cn2)n1	nt	33.1*	14.9	nt	-5.9	-2.6
COCCNC(=O)c1c(N)[nH]c(C(=O)c2ccc(Br)cc2)c1-c1ccc(Br)cc1	-8.0	nt	nt	-2.1	nt	nt
O=C(NCc1csc(-c2cccs2)n1)Nc1cccc(Cl)c1	1.9	8.0	28.4*	26.5*	nt	nt	EBNA-1 inh conf=22.9;ZTA DNA inh trip=4.1;ARFGAP1 inh conf=6.2
CC12CCC3c4ccc(OCCCO)c([N+](=O)[O-])c4CCC3C1CCC2=O (configuration not stated)	8.1	nt	nt	3.6	nt	nt
Cc1ccc2nc(-c3ccc(SCC(=O)Nc4nc(C)cs4)nc3)[nH]c2c1	-5.6	48.4*	10.4	25.2*	-0.7	22.9	ARFGAP1 inh conf=33.5*
O=S(=O)(c1ccc(C(F)(F)F)cc1)N1CCCc2nc(-c3ccccc3)ccc21	11.1	nt	nt	-7.7	nt	nt
